In ChEMBL document CHEMBL1126655, “Synthesis and antiviral activity of novel isonucleoside analogs” (J Med Chem, 1993):

Legend:
Type in all cases: functional
Human alphaherpesvirus 1 [1] = experiment: Antiviral activity against Herpes simplex virus-1 (thymidine kinase deficient strains isolated as BVaraU resistant mutants of HSV-1 (KOS)); settings: read-out: ID50 (the source's name)
In short: (§1)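 WI-38 monolayers were infected, with virus adsorbed for 1–2 h. They were then overlaid with EMEM maintenance medium (1% carboxymethyl cellulose, 2.5% FBS) containing duplicate drug dilutions. Monolayers were stained after 4–6 days at 37 °C. ID50 was taken as the concentration giving 50% plaque reduction versus virus controls. Titrations were done in duplicate.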

WI-38 = experiment: Tested for growth inhibition against WI-38 cells; settings: Homo sapiens, read-out: ID50 (the source's name)
In short: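 WI-38 cells seeded at 1.2 × 10^6 per well, incubated overnight at 37 °C, then refed with growth medium (EMEM, 10% FBS) holding serial drug dilutions or none, for 3 more days at 37 °C. Quadruplicate cultures per concentration trypsinized and counted daily for viable cells by trypan blue exclusion.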

Human alphaherpesvirus 3 [2] = experiment: Antiviral activity against Varicella zoster virus (Kanno-Kohmura thymidine kinase deficient strain); settings: read-out: ID50 (the source's name); in short: as §1
Human alphaherpesvirus 3 [3] = experiment: Antiviral activity against Varicella zoster virus (Ellen strain); settings: read-out: ID50 (the source's name); in short: as §1
[4] = system: Cercopithecine alphaherpesvirus 9; experiment: Antiviral activity against Simina varicella virus (G815 strain); settings: read-out: ID50 (the source's name)
In short: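 Simian varicella virus G815 was grown from infected Vero cells and assayed by plaque reduction on Vero monolayers. Virus was adsorbed 1–2 h, then overlaid with EMEM (1% carboxymethyl cellulose, 2.5% FBS) containing duplicate drug dilutions. Staining was after 4–6 days at 37 °C. ID50 was the concentration giving 50% plaque reduction versus virus controls.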

Human alphaherpesvirus 3 [5] = experiment: Antiviral activity against Varicella zoster virus (Oka strain); settings: read-out: ID50 (the source's name); in short: as §1
[6] = Antiviral activity against Herpes simplex virus-1 (KOS strain); settings: Human alphaherpesvirus 1; read-out: ID50 (the source's name); in short: as §1
Human alphaherpesvirus 3 [7] = experiment: Antiviral activity against Varicella zoster virus (9021 strain); settings: read-out: ID50 (the source's name); in short: as §1
Human alphaherpesvirus 1 [8] = experiment: Antiviral activity against Herpes simplex virus-1 (Schooler strain); settings: read-out: ID50 (the source's name); in short: as §1
Vaccinia virus = experiment: Antiviral activity against vaccinia virus (CL strain); settings: Orthopoxvirus vaccinia; read-out: ID50 (the source's name)
Human betaherpesvirus 5 = experiment: Antiviral activity against Human cytomegalovirus (AD169 strain); settings: read-out: ID50 (the source's name); in short: as §1
Human alphaherpesvirus 3 [9] = experiment: Antiviral activity against Varicella zoster virus (ppIIa strain); settings: read-out: ID50 (the source's name); in short: as §1
Human alphaherpesvirus 3 [10] = experiment: Antiviral activity against Varicella zoster virus (Ito strain); settings: read-out: ID50 (the source's name); in short: as §1
Human alphaherpesvirus 2 = experiment: Antiviral activity against Herpes simplex virus-2 (thymidine kinase deficient strains isolated as BVaraU resistant mutants of HSV-1 (KOS)); settings: read-out: ID50 (the source's name)

Compound | IC50 (Human alphaherpesvirus 1 [1]) [µM] | IC50 (WI-38) [µM] | IC50 (Human alphaherpesvirus 3 [2]) [µM] | IC50 (Human alphaherpesvirus 3 [3]) [µM] | IC50 [4] [µM] | IC50 (Human alphaherpesvirus 3 [5]) [µM] | IC50 [6] [µM] | IC50 (Human alphaherpesvirus 3 [7]) [µM] | IC50 (Human alphaherpesvirus 1 [8]) [µM] | IC50 (Vaccinia virus) [µM] | IC50 (Human betaherpesvirus 5) [µM] | IC50 (Human alphaherpesvirus 3 [9]) [µM] | IC50 (Human alphaherpesvirus 3 [10]) [µM] | IC50 (Human alphaherpesvirus 2) [µM]
O=c1[nH]c(=O)n([C@@H]2CO[C@H](CO)[C@H]2CO)cc1/C=C/Br | > 290 | > 800 | > 300 | 0.1 | 30 | 3 | 3 | 0.5 | 3 | > 290 | > 290 | 0.3 | 0.06 | 
Nc1ncnc2c1ncn2[C@@H]1CO[C@H](CO)[C@H]1CO | 8 | 90 |  | 4 |  |  | 4 |  | 8 | 20 | 4 |  |  | 4
Nc1ccn([C@@H]2CO[C@H](CO)[C@H]2CO)c(=O)n1 |  | 160 |  | 0.4 |  |  |  |  | 40 | 400 | 100 |  |  | 
O=c1[nH]c(=O)n([C@@H]2CO[C@H](CO)[C@H]2CO)cc1I |  |  |  | 70 |  |  |  |  | 140 |  | > 270 |  |  | 
Cc1cn([C@@H]2CO[C@H](CO)[C@H]2CO)c(=O)nc1N |  |  |  | 200 |  |  |  |  | 390 |  | > 390 |  |  | 
